Assay results reported in ChEMBL document CHEMBL1142933, “Rational design of novel, potent small molecule pan-selectin antagonists” (J Med Chem, 2007).
pIC50: −log10 of the molar value.

Tests used:
[1] = tested on: HL-60; assay: Inhibition of attachment of HL60 cells to E-selectin at 109 uM after 5 mins; format: functional; details: Homo sapiens, HL-60, 5 min
Procedure, shortened: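 Dishes coated with E- or P-selectin/Fc chimera, blocked with BSA, mounted in a parallel flow chamber run recirculating; HL-60 cells at 2.4 million/mL final. Cells attached after 5 min continuous flow at calculated shear 1 dyn/cm², with 109 µM compound or DMSO vehicle, counted in five low power fields. Mean inhibition as % of vehicle control from mean cells/field of at least two independent experiments.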

[2] = target: T1, E-selectin (Homo sapiens, UniProt P16581); assay: Inhibition of human E-selectin after 2 hrs
T1 sequence (P16581 whole entry): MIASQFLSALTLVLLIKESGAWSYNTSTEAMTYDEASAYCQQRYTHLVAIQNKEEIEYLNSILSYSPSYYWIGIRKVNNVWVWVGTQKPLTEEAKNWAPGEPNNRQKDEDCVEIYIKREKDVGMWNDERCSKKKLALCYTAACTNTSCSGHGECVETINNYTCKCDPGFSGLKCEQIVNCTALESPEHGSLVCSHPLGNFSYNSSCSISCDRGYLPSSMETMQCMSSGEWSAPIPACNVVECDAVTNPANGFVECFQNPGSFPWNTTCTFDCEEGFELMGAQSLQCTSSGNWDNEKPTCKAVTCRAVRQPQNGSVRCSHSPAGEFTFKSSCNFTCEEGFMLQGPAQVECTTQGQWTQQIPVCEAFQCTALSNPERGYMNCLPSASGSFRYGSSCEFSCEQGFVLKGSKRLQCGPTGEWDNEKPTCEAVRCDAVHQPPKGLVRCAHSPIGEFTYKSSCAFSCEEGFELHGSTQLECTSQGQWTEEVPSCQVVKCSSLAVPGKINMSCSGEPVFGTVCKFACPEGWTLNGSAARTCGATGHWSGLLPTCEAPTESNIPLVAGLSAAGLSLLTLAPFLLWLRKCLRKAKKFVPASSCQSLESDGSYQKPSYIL
Procedure, shortened: (§1)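 Biotinylated sLeX-tyrosine sulfate polyacrylamide complexed with streptavidin-peroxidase added with compound at varying concentrations (HEPES pH 7.4, 1 mM CaCl2, 1% DMSO), 2 h 37 °C. TMB read-out, OD 450 vs 620 nm.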

[3] = tested on: HL-60; assay: Inhibition of attachment of HL60 cells to P-selectin at 109 uM after 5 mins; format: functional; details: Homo sapiens, HL-60, 5 min
Procedure, shortened: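 Dishes coated with E- or P-selectin/Fc chimera, blocked with BSA, mounted in a parallel flow chamber run recirculating; HL-60 cells at 2.4 million/mL final. Mean inhibition as % of vehicle control from mean cells/field of at least two independent experiments.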

[4] = target: T2, L-selectin (Homo sapiens, UniProt P14151); assay: Inhibition of human L-selectin after 2 hrs; procedure, shortened: as §1
T2 sequence (P14151 whole entry): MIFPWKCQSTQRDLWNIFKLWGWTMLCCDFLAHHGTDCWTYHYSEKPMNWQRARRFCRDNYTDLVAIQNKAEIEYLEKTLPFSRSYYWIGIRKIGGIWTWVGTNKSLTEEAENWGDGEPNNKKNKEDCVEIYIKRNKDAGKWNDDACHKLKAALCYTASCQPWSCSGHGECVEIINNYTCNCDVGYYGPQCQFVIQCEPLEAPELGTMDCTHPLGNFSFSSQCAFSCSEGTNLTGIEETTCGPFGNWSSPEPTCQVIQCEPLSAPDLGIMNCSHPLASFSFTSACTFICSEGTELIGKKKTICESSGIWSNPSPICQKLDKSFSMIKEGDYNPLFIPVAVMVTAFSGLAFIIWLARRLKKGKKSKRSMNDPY

[5] = target: T3, P-selectin (Homo sapiens, UniProt P16109); assay: Inhibition of human P-selectin after 2 hrs; procedure, shortened: as §1
T3 sequence (P16109 whole entry): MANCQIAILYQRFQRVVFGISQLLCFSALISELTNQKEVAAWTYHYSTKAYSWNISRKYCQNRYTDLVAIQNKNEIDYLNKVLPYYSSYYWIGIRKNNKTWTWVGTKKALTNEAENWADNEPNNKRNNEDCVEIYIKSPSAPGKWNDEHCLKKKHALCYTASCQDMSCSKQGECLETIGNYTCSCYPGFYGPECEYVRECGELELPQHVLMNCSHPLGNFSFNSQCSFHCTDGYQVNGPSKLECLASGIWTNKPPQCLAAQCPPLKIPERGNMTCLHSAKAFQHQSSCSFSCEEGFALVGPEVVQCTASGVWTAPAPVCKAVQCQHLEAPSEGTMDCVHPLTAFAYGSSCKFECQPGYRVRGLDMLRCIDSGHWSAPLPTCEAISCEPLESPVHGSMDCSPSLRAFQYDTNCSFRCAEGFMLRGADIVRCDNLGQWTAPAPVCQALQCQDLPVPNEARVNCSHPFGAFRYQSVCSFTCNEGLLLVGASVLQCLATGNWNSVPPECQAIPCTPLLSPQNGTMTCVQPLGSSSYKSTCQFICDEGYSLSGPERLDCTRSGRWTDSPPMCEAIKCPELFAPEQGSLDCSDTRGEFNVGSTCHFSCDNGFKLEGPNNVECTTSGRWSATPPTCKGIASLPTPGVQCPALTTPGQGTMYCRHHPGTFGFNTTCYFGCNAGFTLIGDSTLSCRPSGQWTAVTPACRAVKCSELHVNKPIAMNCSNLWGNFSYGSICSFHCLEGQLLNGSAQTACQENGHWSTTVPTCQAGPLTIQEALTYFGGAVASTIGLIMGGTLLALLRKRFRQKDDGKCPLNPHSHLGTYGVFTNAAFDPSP

SMILES | inhibition at 109 µM [1] | pIC50 [2] | inhibition at 109 µM [3] | pIC50 [4] | pIC50 [5]
O=C(O)Cc1cccc(NC(=O)CCc2cc(O)c(O)c(O)c2)c1 | 19% |  |  |  | 
O=C(O)Cc1ccc(-c2ccccc2NC(=O)c2ccc(-c3ccc(O)c(O)c3O)cc2)s1 | 33% | 4.32 | 58% | 5.80 | 5.96
CC(=O)N[C@H]1[C@H]([C@H](O)[C@H](O)CO)O[C@@](O[C@H]2[C@@H](O)[C@@H](CO)O[C@@H](O[C@@H]([C@H](O[C@@H]3O[C@@H](C)[C@@H](O)[C@@H](O)[C@@H]3O)[C@H](C=O)NC(C)=O)[C@H](O)CO)[C@@H]2O)(C(=O)O)C[C@@H]1O [SIALYL LEWIS X] | 32% | 3.87 |  | < 2.40 | < 2.40
O=C(CCc1cc(O)c(O)c(O)c1)NCc1ccc(C(=O)O)cc1 | 21% |  | 21% |  | 
Cc1cc(O)c(O)c(O)c1 |  | 4.50 |  | 4.41 | 4.50
O=C(O)Cc1cccc(-c2ccccc2NC(=O)CCCNC(=O)c2cc(O)c(O)c(O)c2)c1 | 29% | < 3.30 |  | 3.81 | 4.24
O=C(O)Cc1ccc(-c2ccc(NC(=O)c3cccc(-c4ccc(O)c(O)c4O)c3)cc2)s1 | 47% | 5.01 | 83% | 6.10 | 6.24
O=C(O)Cc1ccc(-c2ccccc2NC(=O)CCc2ccc(O)c(O)c2O)s1 |  | < 3.30 |  | 4.07 | 4.54
O=C(O)Cc1ccc(-c2ccccc2NC(=O)Cc2cccc(-c3ccc(O)c(O)c3O)c2)s1 |  | < 3.30 | 58% | 5.01 | 5.44
O=C(O)Cc1cccc(-c2ccccc2O[C@H]2O[C@H](CO)[C@@H](O)[C@H](O)[C@@H]2O)c1 | 34% | < 3.30 |  | < 3.30 | < 3.30
O=C(O)c1cc(O)c(O)c(O)c1 [GALLIC ACID] |  | < 3.30 |  | 4.56 | 4.72
O=C(O)Cc1cccc(NC(=O)Cc2cc(O)c(O)c(O)c2)c1 | 27% |  |  | < 3.30 | 
O=C(O)Cc1ccc(-c2ccccc2NC(=O)c2ccccc2-c2cc(O)c(O)c(O)c2)s1 |  | 3.94 | 25% | 3.61 | 3.67
O=C(CCc1cc(O)c(O)c(O)c1)Nc1cccc(C(=O)O)c1 |  | 4.73 |  | 4.33 | 4.71
O=C(O)Cc1ccc(-c2ccccc2NC(=O)CCc2cc(O)c(O)c(O)c2)s1 | 35% | 4.38 | 11% | 4.87 | 4.99
O=C(O)Cc1cccc(-c2ccccc2NC(=O)CCc2cc(O)c(O)c(O)c2)c1 | 20% | 4.07 | 22% | 4.19 | 4.36
O=C(CCc1cc(O)c(O)c(O)c1)N[C@H]1CC[C@H](C(=O)O)CC1 |  | 5.51 |  | 5.24 | 5.47
